Laboratory results: ChEMBL document CHEMBL5058577, “EUbOPEN Chemogenomics Library 2 (Multiplex)” (2022)

System: U2OS
Assay: Multiplex assay against U2OS
Type: toxicity, cell-based
Conditions: human
How it was run: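 Live cells were stained at seeding with Hoechst33342, BioTracker Green Microtubule Cytoskeleton Dye, MitoTracker Red and Annexin V Alexa Fluor 680. Following compound addition, they were imaged on a CQ1 microscope at 37°C and 5% CO2 and gated by CellPathfinder machine learning into Hoechst high-intensity objects or normal cells, with normal cells split into healthy, pyknosed or fragmented nuclei and pyknosed cells into mitotic or apoptotic. Tubulin, mitochondrial-mass and membrane-permeability phenotypes are per cents of healthy-nucleus cells.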

[1] = 12 h, 1 µM, compound concentration 1 uM, replicate 1
[2] = 12 h, 1 µM, compound concentration 1 uM, replicate 2
[3] = 12 h, 10 µM, compound concentration 10 uM, replicate 1
[4] = 12 h, 10 µM, compound concentration 10 uM, replicate 2
[5] = 24 h, 1 µM, compound concentration 1 uM, replicate 1
[6] = 24 h, 1 µM, compound concentration 1 uM, replicate 2
[7] = 24 h, 10 µM, compound concentration 10 uM, replicate 1
[8] = 24 h, 10 µM, compound concentration 10 uM, replicate 2
[9] = 48 h, 1 µM, compound concentration 1 uM, replicate 1
[10] = 48 h, 1 µM, compound concentration 1 uM, replicate 2
[11] = 48 h, 10 µM, compound concentration 10 uM, replicate 1
[12] = 48 h, 10 µM, compound concentration 10 uM, replicate 2

O=c1nc2[nH]c3ccccc3nc-2c(=O)[nH]1 [ALLOXAZINE]
Population Apoptotic (%) [1]: 70% | Population Fragmented Nuclei (%) [1]: 25% | Population Healthy Nuclei (%) [1]: 61% | Population Hoechst High Intensity Objects (%) [1]: 2% | Population Membrane Permeable-Phenotype (%) [1]: 5% | Population Mitochondria Different-Phenotype (%) [1]: 0% | Population Mitotic Cells (%) [1]: 29% | Population Normal (%) [1]: 97% | Population Pyknosed Nuclei (%) [1]: 12% | Population Tubulin-Different-Phenotype (%) [1]: 3% | Total Cell Count [1]: 195 | Population Apoptotic (%) [2]: 75% | Population Fragmented Nuclei (%) [2]: 15% | Population Healthy Nuclei (%) [2]: 74% | Population Mitochondria Different-Phenotype (%) [2]: 5% | Population Mitotic Cells (%) [2]: 25% | Population Pyknosed Nuclei (%) [2]: 10% | Total Cell Count [2]: 122 | Population Apoptotic (%) [3]: 86% | Population Fragmented Nuclei (%) [3]: 33% | Population Healthy Nuclei (%) [3]: 59% | Population Hoechst High Intensity Objects (%) [3]: 0% | Population Membrane Permeable-Phenotype (%) [3]: 7% | Population Mitochondria Different-Phenotype (%) [3]: 0% | Population Mitotic Cells (%) [3]: 13% | Population Normal (%) [3]: 99% | Population Pyknosed Nuclei (%) [3]: 7% | Population Tubulin-Different-Phenotype (%) [3]: 1% | Total Cell Count [3]: 212 | Population Apoptotic (%) [4]: 88% | Population Fragmented Nuclei (%) [4]: 13% | Population Healthy Nuclei (%) [4]: 78% | Population Hoechst High Intensity Objects (%) [4]: 1% | Population Mitochondria Different-Phenotype (%) [4]: 5% | Population Mitotic Cells (%) [4]: 11% | Population Normal (%) [4]: 98% | Population Tubulin-Different-Phenotype (%) [4]: 3% | Total Cell Count [4]: 119 | Population Apoptotic (%) [5]: 73% | Population Fragmented Nuclei (%) [5]: 24% | Population Healthy Nuclei (%) [5]: 66% | Population Hoechst High Intensity Objects (%) [5]: 1% | Population Membrane Permeable-Phenotype (%) [5]: 4% | Population Mitochondria Different-Phenotype (%) [5]: 1% | Population Mitotic Cells (%) [5]: 26% | Population Normal (%) [5]: 98% | Population Pyknosed Nuclei (%) [5]: 8% | Population Tubulin-Different-Phenotype (%) [5]: 2% | Total Cell Count [5]: 261 | Population Apoptotic (%) [6]: 57% | Population Fragmented Nuclei (%) [6]: 16% | Population Healthy Nuclei (%) [6]: 74% | Population Hoechst High Intensity Objects (%) [6]: 2% | Population Membrane Permeable-Phenotype (%) [6]: 5% | Population Mitochondria Different-Phenotype (%) [6]: 5% | Population Mitotic Cells (%) [6]: 42% | Population Normal (%) [6]: 97% | Population Pyknosed Nuclei (%) [6]: 9% | Total Cell Count [6]: 146 | Population Apoptotic (%) [7]: 78% | Population Fragmented Nuclei (%) [7]: 30% | Population Healthy Nuclei (%) [7]: 61% | Population Hoechst High Intensity Objects (%) [7]: 0% | Population Membrane Permeable-Phenotype (%) [7]: 8% | Population Mitochondria Different-Phenotype (%) [7]: 2% | Population Mitotic Cells (%) [7]: 21% | Population Normal (%) [7]: 99% | Population Pyknosed Nuclei (%) [7]: 8% | Population Tubulin-Different-Phenotype (%) [7]: 2% | Total Cell Count [7]: 237 | Population Apoptotic (%) [8]: 75% | Population Fragmented Nuclei (%) [8]: 16% | Population Healthy Nuclei (%) [8]: 80% | Population Hoechst High Intensity Objects (%) [8]: 2% | Population Membrane Permeable-Phenotype (%) [8]: 5% | Population Mitochondria Different-Phenotype (%) [8]: 4% | Population Mitotic Cells (%) [8]: 25% | Population Normal (%) [8]: 97% | Population Pyknosed Nuclei (%) [8]: 2% | Population Tubulin-Different-Phenotype (%) [8]: 3% | Total Cell Count [8]: 148 | Population Apoptotic (%) [9]: 84% | Population Fragmented Nuclei (%) [9]: 19% | Population Healthy Nuclei (%) [9]: 71% | Population Hoechst High Intensity Objects (%) [9]: 1% | Population Membrane Permeable-Phenotype (%) [9]: 1% | Population Mitochondria Different-Phenotype (%) [9]: 1% | Population Mitotic Cells (%) [9]: 15% | Population Normal (%) [9]: 98% | Population Pyknosed Nuclei (%) [9]: 9% | Population Tubulin-Different-Phenotype (%) [9]: 1% | Total Cell Count [9]: 362 | Population Apoptotic (%) [10]: 76% | Population Fragmented Nuclei (%) [10]: 18% | Population Healthy Nuclei (%) [10]: 72% | Population Hoechst High Intensity Objects (%) [10]: 6% | Population Membrane Permeable-Phenotype (%) [10]: 4% | Population Mitochondria Different-Phenotype (%) [10]: 2% | Population Mitotic Cells (%) [10]: 23% | Population Normal (%) [10]: 93% | Population Pyknosed Nuclei (%) [10]: 8% | Population Tubulin-Different-Phenotype (%) [10]: 2% | Total Cell Count [10]: 207 | Population Apoptotic (%) [11]: 90% | Population Fragmented Nuclei (%) [11]: 26% | Population Healthy Nuclei (%) [11]: 66% | Population Hoechst High Intensity Objects (%) [11]: 1% | Population Membrane Permeable-Phenotype (%) [11]: 5% | Population Mitochondria Different-Phenotype (%) [11]: 1% | Population Mitotic Cells (%) [11]: 9% | Population Normal (%) [11]: 98% | Population Pyknosed Nuclei (%) [11]: 6% | Population Tubulin-Different-Phenotype (%) [11]: 2% | Total Cell Count [11]: 321 | Population Apoptotic (%) [12]: 76% | Population Fragmented Nuclei (%) [12]: 12% | Population Healthy Nuclei (%) [12]: 79% | Population Membrane Permeable-Phenotype (%) [12]: 3% | Population Mitotic Cells (%) [12]: 23% | Population Pyknosed Nuclei (%) [12]: 8% | Total Cell Count [12]: 210

CN(C)C/C=C/C(=O)Nc1ccc(C(=O)N2CCCC(Nc3ncc(Cl)c(-c4c[nH]c5ccccc45)n3)C2)cc1 (stereo not drawn)
Population Apoptotic (%) [1]: 77% | Population Fragmented Nuclei (%) [1]: 31% | Population Healthy Nuclei (%) [1]: 60% | Population Hoechst High Intensity Objects (%) [1]: 2% | Population Membrane Permeable-Phenotype (%) [1]: 5% | Population Mitochondria Different-Phenotype (%) [1]: 3% | Population Mitotic Cells (%) [1]: 22% | Population Normal (%) [1]: 97% | Population Pyknosed Nuclei (%) [1]: 8% | Population Tubulin-Different-Phenotype (%) [1]: 4% | Total Cell Count [1]: 228 | Population Apoptotic (%) [2]: 83% | Population Fragmented Nuclei (%) [2]: 18% | Population Healthy Nuclei (%) [2]: 77% | Population Hoechst High Intensity Objects (%) [2]: 0% | Population Membrane Permeable-Phenotype (%) [2]: 6% | Population Mitochondria Different-Phenotype (%) [2]: 5% | Population Mitotic Cells (%) [2]: 16% | Population Normal (%) [2]: 99% | Population Pyknosed Nuclei (%) [2]: 4% | Population Tubulin-Different-Phenotype (%) [2]: 8% | Total Cell Count [2]: 139 | Population Apoptotic (%) [3]: 80% | Population Fragmented Nuclei (%) [3]: 31% | Population Healthy Nuclei (%) [3]: 47% | Population Hoechst High Intensity Objects (%) [3]: 5% | Population Membrane Permeable-Phenotype (%) [3]: 33% | Population Mitochondria Different-Phenotype (%) [3]: 40% | Population Mitotic Cells (%) [3]: 20% | Population Normal (%) [3]: 94% | Population Pyknosed Nuclei (%) [3]: 20% | Population Tubulin-Different-Phenotype (%) [3]: 49% | Total Cell Count [3]: 233 | Population Apoptotic (%) [4]: 75% | Population Fragmented Nuclei (%) [4]: 25% | Population Healthy Nuclei (%) [4]: 54% | Population Hoechst High Intensity Objects (%) [4]: 2% | Population Membrane Permeable-Phenotype (%) [4]: 23% | Population Mitochondria Different-Phenotype (%) [4]: 42% | Population Mitotic Cells (%) [4]: 25% | Population Normal (%) [4]: 97% | Population Tubulin-Different-Phenotype (%) [4]: 37% | Total Cell Count [4]: 121 | Population Apoptotic (%) [5]: 93% | Population Fragmented Nuclei (%) [5]: 34% | Population Healthy Nuclei (%) [5]: 53% | Population Hoechst High Intensity Objects (%) [5]: 2% | Population Membrane Permeable-Phenotype (%) [5]: 7% | Population Mitochondria Different-Phenotype (%) [5]: 2% | Population Mitotic Cells (%) [5]: 6% | Population Normal (%) [5]: 97% | Population Pyknosed Nuclei (%) [5]: 11% | Population Tubulin-Different-Phenotype (%) [5]: 6% | Total Cell Count [5]: 271 | Population Apoptotic (%) [6]: 100% | Population Fragmented Nuclei (%) [6]: 21% | Population Healthy Nuclei (%) [6]: 67% | Population Hoechst High Intensity Objects (%) [6]: 0% | Population Membrane Permeable-Phenotype (%) [6]: 8% | Population Mitotic Cells (%) [6]: 0% | Population Normal (%) [6]: 99% | Population Tubulin-Different-Phenotype (%) [6]: 5% | Total Cell Count [6]: 164 | Population Apoptotic (%) [7]: 87% | Population Fragmented Nuclei (%) [7]: 39% | Population Healthy Nuclei (%) [7]: 35% | Population Hoechst High Intensity Objects (%) [7]: 9% | Population Membrane Permeable-Phenotype (%) [7]: 22% | Population Mitochondria Different-Phenotype (%) [7]: 33% | Population Mitotic Cells (%) [7]: 12% | Population Normal (%) [7]: 90% | Population Pyknosed Nuclei (%) [7]: 25% | Population Tubulin-Different-Phenotype (%) [7]: 29% | Total Cell Count [7]: 239 | Population Apoptotic (%) [8]: 97% | Population Fragmented Nuclei (%) [8]: 31% | Population Hoechst High Intensity Objects (%) [8]: 5% | Population Membrane Permeable-Phenotype (%) [8]: 21% | Population Mitochondria Different-Phenotype (%) [8]: 28% | Population Mitotic Cells (%) [8]: 2% | Population Normal (%) [8]: 94% | Population Pyknosed Nuclei (%) [8]: 32% | Population Tubulin-Different-Phenotype (%) [8]: 17% | Total Cell Count [8]: 135 | Population Apoptotic (%) [9]: 94% | Population Fragmented Nuclei (%) [9]: 29% | Population Healthy Nuclei (%) [9]: 60% | Population Hoechst High Intensity Objects (%) [9]: 3% | Population Membrane Permeable-Phenotype (%) [9]: 10% | Population Mitochondria Different-Phenotype (%) [9]: 3% | Population Mitotic Cells (%) [9]: 5% | Population Normal (%) [9]: 96% | Population Pyknosed Nuclei (%) [9]: 10% | Population Tubulin-Different-Phenotype (%) [9]: 5% | Total Cell Count [9]: 339 | Population Apoptotic (%) [10]: 96% | Population Fragmented Nuclei (%) [10]: 10% | Population Healthy Nuclei (%) [10]: 77% | Population Membrane Permeable-Phenotype (%) [10]: 3% | Population Mitotic Cells (%) [10]: 3% | Population Pyknosed Nuclei (%) [10]: 12% | Population Tubulin-Different-Phenotype (%) [10]: 3% | Total Cell Count [10]: 221 | Population Apoptotic (%) [11]: 100% | Population Fragmented Nuclei (%) [11]: 50% | Population Healthy Nuclei (%) [11]: 17% | Population Hoechst High Intensity Objects (%) [11]: 15% | Population Membrane Permeable-Phenotype (%) [11]: 47% | Population Mitochondria Different-Phenotype (%) [11]: 27% | Population Mitotic Cells (%) [11]: 0% | Population Normal (%) [11]: 84% | Population Pyknosed Nuclei (%) [11]: 32% | Population Tubulin-Different-Phenotype (%) [11]: 38% | Total Cell Count [11]: 251 | Population Healthy Nuclei (%) [12]: 18% | Population Hoechst High Intensity Objects (%) [12]: 9% | Population Membrane Permeable-Phenotype (%) [12]: 26% | Population Mitochondria Different-Phenotype (%) [12]: 19% | Population Normal (%) [12]: 90% | Population Pyknosed Nuclei (%) [12]: 31% | Population Tubulin-Different-Phenotype (%) [12]: 23% | Total Cell Count [12]: 157
